Experimental data as given in PMC12900291 (European journal of medicinal chemistry, 2025).
≈ marks a conversion by molar mass, not a printed value. Where “and” joins values, the source holds several entries; their conditions need not be identical. Identical values can stand only once. Entries after “also recorded” stand apart in the source; their conditions may differ.

Key:
HEK-293 cells = assay: Cell viability; type: cell-based; details: read-out: Cell viability IC50, 72 h exposure, MTT
In short: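 HEK-293.2sus cells were seeded at 9.6 × 10^3 cells/well and given a concentration gradient of test compound for 72 h at 37 °C, 5% CO2. MTT (0.5 mg/mL) was added for 3–4 h, medium removed, formazan dissolved in DMSO (15 min shaking, 21 °C), and A595 read. Cell-free background was subtracted, values taken relative to DMSO controls, and IC50 fitted by nonlinear least squares. n = 3–6.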

cardiomyocytes = details: cited from earlier work
Intrinsic clearance = type: in vitro ADME, human; details: for Thalf: human liver S9 0.5 mg/mL, 1 μM compound, NADPH, 37 °C; for microsomal CLint at 1 μM: human, liver S9 fraction, pH 7.4
SERCA2a [1] = target: T1, SERCA2a (Sus scrofa, UniProt P11607); details: earlier HTS study; cited from earlier work
T1 sequence (P11607 1-997 isoform P11607-2): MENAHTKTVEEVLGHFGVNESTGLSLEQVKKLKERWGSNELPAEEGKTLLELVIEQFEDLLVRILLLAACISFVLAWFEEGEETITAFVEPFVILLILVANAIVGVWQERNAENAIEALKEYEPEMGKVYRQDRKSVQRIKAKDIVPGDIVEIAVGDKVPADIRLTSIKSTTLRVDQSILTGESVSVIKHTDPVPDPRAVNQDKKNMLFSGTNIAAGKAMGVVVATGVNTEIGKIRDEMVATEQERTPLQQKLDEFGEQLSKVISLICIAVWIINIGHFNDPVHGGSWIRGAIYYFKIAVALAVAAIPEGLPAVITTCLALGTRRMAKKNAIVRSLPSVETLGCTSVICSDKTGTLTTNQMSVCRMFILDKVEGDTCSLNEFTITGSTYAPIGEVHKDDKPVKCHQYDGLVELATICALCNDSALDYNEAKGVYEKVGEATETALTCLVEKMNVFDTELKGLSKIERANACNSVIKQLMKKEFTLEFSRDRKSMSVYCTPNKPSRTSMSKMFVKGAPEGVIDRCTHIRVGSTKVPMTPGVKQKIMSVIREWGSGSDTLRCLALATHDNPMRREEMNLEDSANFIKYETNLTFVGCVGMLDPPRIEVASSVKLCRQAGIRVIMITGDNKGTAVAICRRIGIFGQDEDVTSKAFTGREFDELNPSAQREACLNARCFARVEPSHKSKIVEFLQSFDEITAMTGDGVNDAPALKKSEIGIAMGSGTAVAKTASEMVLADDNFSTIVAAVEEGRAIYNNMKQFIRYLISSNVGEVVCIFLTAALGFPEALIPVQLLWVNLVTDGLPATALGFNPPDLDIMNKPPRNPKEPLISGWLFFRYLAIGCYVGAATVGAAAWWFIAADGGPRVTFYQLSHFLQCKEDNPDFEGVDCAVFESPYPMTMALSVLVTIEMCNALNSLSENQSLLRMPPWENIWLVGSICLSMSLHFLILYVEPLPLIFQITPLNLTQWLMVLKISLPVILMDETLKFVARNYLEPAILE

SERCA2a [2] = target: T1, SERCA2a; assay: NADH-coupled enzyme-linked Ca2+-ATPase activity assay in cardiac SR vesicles; type: biochemical, porcine; details: for EC50 / Ca2+-ATPase [Ca2+]MAX % effect / Ca2+-ATPase [Ca2+]MID % effect: cardiac SR; for Max increase (%): Ca2+-ATPase activity, vs no compound, mean±SD, n=4-6
SERCA2a [3] = target: T1, SERCA2a; details: earlier HTS study; cited from earlier work; remark: listed apart in the source
SERCA2a [4] = target: T1, SERCA2a; assay: oxalate-based Ca2+-uptake; type: biochemical, porcine; details: cardiac SR
In short: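 Porcine left-ventricular SR vesicles (30 μg/mL) were prepared by differential centrifugation. Buffer: 50 mM MOPS, 100 mM KCl, 30 mg/mL sucrose, 10 mM potassium oxalate, 2 μM Fluo-4, free Ca2+ at pCa 8.0, 6.2 or 5.4, test compound 0.048–50 μM (two-fold series). Incubation 20 min at 22 °C, dark; 5 mM MgATP start; Fluo-4 decrease (ex 485/em 520 nm) tracked 15 min. Basal pCa 8.0 rate subtracted; Hill fit gives EC50 and % effect.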

SERCA1a = assay: NADH-coupled Ca2+-ATPase activity assay in skeletal SR vesicles; type: biochemical, rabbit; details: Table 5 vs Table S2
In short: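 Light SR came from rabbit skeletal white muscle by differential centrifugation and sucrose gradient. NADH-coupled assay: 4 μg/mL SR in 50 mM MOPS pH 7.0, 100 mM KCl, 1 mM EGTA, 0.2 mM NADH, 1 mM PEP, 10 IU/mL PK and LDH, 7 μM A23187, pCa 5.4/6.2/8.0. Test compound (0.048–50 μM) 20 min; 5 mM MgATP start; A340. pCa 8.0 rate subtracted; Hill fit gives EC50 and maximal % effect.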

[5] = Solubility assay in phosphate buffer, LC-MS/MS; type: physicochemical; details: 50 mM phosphate buffer pH 7.4, 37 °C, 12 h
[6] = Ca2+-ATPase [Ca2+]MAX EC50 (μM), [Ca2+]MAX (pCa 5.4)
[7] = Ca2+-ATPase [Ca2+]MID EC50 (μM), [Ca2+]MID (pCa 6.2)
[8] = Ca2+-Uptake [Ca2+]MAX EC50 (μM), [Ca2+]MAX (pCa 5.4)
[9] = Ca2+-Uptake [Ca2+]MID EC50 (μM), [Ca2+]MID (pCa 6.2)

Thalf (Intrinsic clearance) [min] | microsomal CLint at 1 μM (Intrinsic clearance) [µL/min/mg] | EC50 (SERCA2a [2]; [6]) [µM] | EC50 (SERCA2a [2]; [7]) [µM] | Max increase (%) (SERCA2a [2]; [Ca2+]MAX (pCa 5.4)) | EC50 (SERCA2a [4]; [8]) [µM] | EC50 (SERCA2a [4]; [9]) [µM] | Ca2+-Uptake [Ca2+]MAX % effect (SERCA2a [4]; [Ca2+]MAX (pCa 5.4)) [%] | Ca2+-Uptake [Ca2+]MAX EC50 (μM) (SERCA2a [4]; [Ca2+]MAX (pCa 5.4)) | selectivity for SERCA1a (vs SERCA2a), ATPase activity (SERCA1a; [Ca2+]MID) | Ca2+-ATPase [Ca2+]MAX % effect (SERCA2a [2]; [Ca2+]MAX (pCa 5.4)) [%] | Ca2+-ATPase [Ca2+]MID % effect (SERCA2a [2]; [Ca2+]MID (pCa 6.2)) [%] | Ca2+-Uptake [Ca2+]MID % effect (SERCA2a [4]; [Ca2+]MID (pCa 6.2)) [%] | Solubility [5] [µg/mL] | selectivity for SERCA2a relative to SERCA1a, higher efficacy, ATPase activity (SERCA1a; [Ca2+]MAX) | SMILES | IC50 (HEK-293 cells) [µM] | SR Ca2+ load / Ca2+ dynamics (cardiomyocytes) | activation of SERCA2a Ca2+-uptake (SERCA2a [1]) [%] | activation of SERCA2a ATPase activity (SERCA2a [3]) [%]
– | – | – | – | – | – | – | – | – | – | – | – | – | – | – | Cc1ccc2cccc(NC(=O)c3ccc(OC(C)C)cc3)c2n1 [CDN1163, reference compound] | 63 | – | – | –
97.6 | 14 ± 1.1 | 5.3 ± 1.8 | 6 ± 1.2 | 57% and 57±13% | 1.1 ± 0.73 | 0.46 ± 0.35 | – | – | – | – | – | – | – | – | CCCN(Cc1ccccc1OC)C(=O)c1cc(C)c(C)s1 [Compound 1, N-(2-Methoxybenzyl)-4,5-dimethyl-N-propylthiophene-2-carboxamide] | – | increase SR Ca^2+ load; also recorded: increased Ca^2+ dynamics and Ca^2+ load | 24 | 58
20.1 | 73 ± 9.3 | 3.3 ± 0.5 | 3.6 ± 2.8 | 45% and 45±10% | 1.1 ± 0.45 | > 50 | 8.8±2.3 | unchanged | – | – | – | – | – | – | CCCN(Cc1ccccc1OC)C(=O)c1cc2c(s1)CCCC2 [Compound 8, N-(2-Methoxybenzyl)-N-propyl-4,5,6,7-tetrahydrobenzo[b]thiophene-2-carboxamide] | 29 ± 18 | – | – | –
10.3 | 133 ± 11 | 5.1 ± 2.1 | 5.3 ± 1.3 | 40±14% | 1.5 ± 0.33 | 1 ± 0.86 | 15±5.9 | increased | at least 8 fold | 40±14 | 25±7.4 | 7.0±3.7 | – | – | CCCN(Cc1ccccc1OC)C(=O)c1cccc(C(F)(F)F)c1 [Compound 21, N-(2-Methoxybenzyl)-N-propyl-3-(trifluoromethyl)benzamide] | 31 ± 16 | – | – | –
74.5 | 15 ± 7.2 | 4 ± 2.1 | 3.7 ± 0.73 | 53% and 53±7.7% | 0.8 ± 0.57 | 0.89 ± 0.4 | – | decreased | – | – | – | – | 507 ± 7 (≈ 1330 µM) | – | CCCN(Cc1ccccc1OC)C(=O)c1ccc(F)c(Br)c1 [Compound 25, 3-Bromo-4-fluoro-N-(2-methoxybenzyl)-N-propylbenzamide] | – | – | – | –
34.7 | 37 ± 6.2 | 6.3 ± 1.8 | 4.6 ± 2 | 43±6.7% | 0.77 ± 0.57 | 0.91 ± 0.85 | 13±5.7 | decreased | – | 43±6.7 | 24±6.0 | 6.0±1.6 | – | at least 8 fold | CCN(Cc1ccccc1OC)C(=O)c1cc(C)c(C)s1 [Compound 32, N-Ethyl-N-(2-methoxybenzyl)-4,5-dimethylthiophene-2-carboxamide] | – | – | – | –
16.6 | 83 ± 4.2 | 4 ± 0.8 | 3 ± 1 | 72% and 72±8.5% | 1.1 ± 0.35 | 0.63 ± 0.21 | 22±5.6 | unchanged | – | 72±8.5 | 23±6.0 | 15±7.0 | – | – | CCCCN(Cc1ccccc1OC)C(=O)c1cc(C)c(C)s1 [Compound 33, N-Butyl-N-(2-methoxybenzyl)-4,5-dimethylthiophene-2-carboxamide] | – | – | – | –
